# Only some compounds are listed: those with a hit (about 3% of all), similar ones and a draw of the others.
# XiGFP reactiv: X-chromosome reactivation activator; XiGFP mouse fibroblasts, % GFP-positive cells imaging, 3 d; cells co-treated with 5-aza-dC sensitizer; scaled so ellipticine positive control = 100%; 360,000 compounds, 0.055% hits; activation, % at 7.58 µM;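 active means mean normalized replicate activation at least 10% and every replicate at or above 10%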;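 further: 0% = median of on-plate neutral control wells and 100% = ellipticine 6 µM median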
#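 assay system = SV40-immortalized XiGFP fibroblast cells, line 68-5-11 | buffer or medium = DMEM plus 5-aza-dC sensitizer | doses = single-point pinned compound dosing | times = 3-day compound exposure, then 15 min fixation at room temperature | benchmarks = positive control ellipticine, 6 µM final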
# Wnt bcat act: activators of Wnt/beta-catenin signaling; 300,000 compounds, 1.2% hits; activation, % at 9.35 µM; Wnt/beta-catenin reporter cell assay, activator, plate reader; in the data active means activation above about 30%, passing the limit was not always enough;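 further: 0% = neutral control wells and 100% = positive control wells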
# NSD2 HMT inh: blocks human histone methyltransferase NSD2; NSD2 peptide methylation, AlphaScreen, 120 min; 310,000 compounds, 0.54% hits; inhibition, % at 12.5 µM; O96028; in the data active means inhibition above about 50%
# esBAF inh: blocks esBAF chromatin remodeling in mouse ES cells; AID 602393; reporter increase, % at 12.5 µM; 350,000 compounds, 2% hits; Bmi1-luciferase knock-in reporter, 24 h; 100% = twice the neutral-well signal; in the data active means activation above about 40%;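 further: 0% = median of the plate's neutral control wells and 100% = double that signal; a rise in the Bmi1 reporter signal indicates esBAF inhibition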
# Casp6 inh: caspase-6 (human) enzyme inhibition. P55212. purified caspase-6, Z-VEID-R110 cleavage fluorescence. inhibition, % at 12.5 µM. 350,000 compounds, 0.53% hits. AID 686996;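 active means mean inhibition across replicates at least about 35%, with every replicate also reaching that limit, limit read from the data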;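 further: 0% = median of neutral control wells and 100% = no fluorescence left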
# MITF act: activators of MITF-driven TRPM1 promoter activity in SK-MEL-5 cells | AID 588334 | activation, % at 12.5 µM | 300,000 compounds, 0.75% hits | SK-MEL-5 TRPM1-promoter luciferase, 24 h; % of positive control, neutral wells = 0;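 active means mean activation of at least 80% with every replicate also reaching 80%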;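 further: 0% = neutral control wells and 100% = parthenolide positive control wells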
# Starred values were filed as active, the others as inactive; ? = inconclusive; · = no result given.
SMILES,XiGFP reactiv,Wnt bcat act,NSD2 HMT inh,esBAF inh,Casp6 inh,MITF act
O=C(O)COc1ccc(C(=O)Cc2ccc3c(c2)OCCCO3)c(O)c1,·,0,-1,-9,6,9
c1ccc(-c2ccc(-n3ccnc3)cc2)cc1,·,?,4,56*,·,67
C=C(C)C(=O)Nc1cccc(C2=NOC3(C2)C[C@@H](C(N)=O)N(C(=O)CCCCC)C3)c1 (stereo partly drawn),0,-4,·,·,59*,-6
Cc1cnc(NC(=O)Cc2ccc(S(=O)(=O)N3CCOCC3)s2)s1,0,-3,1,·,1,19
Cc1noc(C)c1NC(=O)N(C)C[C@H]1Oc2ccc(NC(=O)Nc3ccc(F)cc3)cc2CC(=O)N([C@H](C)CO)C[C@H]1C,0,·,·,4,1,·
Cc1cc(OCCn2cnc3ccccc3c2=O)ccc1[N+](=O)[O-],0,-1,-2,·,1,4
CC(C)NC(=O)N(C)C[C@H]1Oc2c(cccc2[N+](=O)[O-])C(=O)N(C)C[C@@H]1C,0,·,·,·,·,·
CCOC(=O)Nc1nnc(-c2ccc(OC)cc2)s1,·,·,6,79*,·,40
Cc1ccc(OCCSc2ncccn2)c(C)c1,0,11,·,35,0,153*
COc1cc(NC(=O)c2cc3nc(C)cc(C)n3n2)c(OC)cc1Cl,·,·,-1,52*,·,100*
O=C(CSc1nc2ccsc2c(=O)n1CC1CCC(C(=O)O)CC1)c1ccc(Cl)cc1 (stereo not drawn),0,0,0,·,43*,-1
CN=C1S/C(=C\c2ccc(O)c(OC)c2)C(=O)N1C,0,52*,-2,·,-2,·
Cc1ccc(Nc2c(-c3ccc(N4CCOCC4)cc3)nc3cnccn23)cc1,0,-5,27,·,·,38
COc1ccc(NC(=O)N2C[C@@H](O)COC[C@@H]3O[C@@H](CC(=O)NCc4ccccc4OC)CC[C@H]32)cc1,0,·,·,5,0,·
CO[C@@H]1CN(C)C(=O)c2cc(NC(=O)NC3CCCC3)ccc2OC[C@H](C)N(CC2CC2)C[C@H]1C,0,·,·,·,·,·
O=C([C@H]1[C@H](CO)[C@H]2Cn3c(ccc(-c4ccncc4)c3=O)[C@H]2N1CCC(F)(F)F)N1CCCCC1,0,·,·,-2,-1,·
CCOC(=O)c1oc2ccccc2c1N,·,4,1,·,·,43
Cc1ccc(N(Cc2cc3ccc(C)cc3[nH]c2=O)C(=O)c2ccco2)cc1,1,2,1,·,4,0
CC(C)NC(=O)Nc1ccc2c(c1)C(=O)N([C@H](C)CO)C[C@@H](C)[C@@H](CN(C)CC1CCCCC1)OCCCC[C@H](C)O2,0,·,·,-5,-3,·
O=C(/C(=N/N=C/c1ccc(O)c(O)c1)c1ccccc1)c1ccccc1,1,0,43,·,44*,-8
CCOc1ccc(CNC(=O)Nc2ccccc2)cc1,0,11,-1,47*,0,65
O=C(C1CCCO1)N1CCN(C(=S)Nc2ccc(F)cc2)CC1 (stereo not drawn),0,-2,-2,·,-1,-9
COc1cc(N=CC2=C(O)c3ccccc3C2=O)cc(OC)c1,0,0,2,43*,-1,62
C[C@H]1CN([C@@H](C)CO)C(=O)c2cc(-c3cccnc3)cnc2O[C@H]1CN(C)C(=O)C1CCC1,0,·,·,-4,0,·
CN(Cc1ccccc1)C(=O)C1CCN(S(=O)(=O)c2ccc3nc4c(c(C(=O)O)c3c2)CCCC4)CC1,0,0,6,-2,62*,-8
SMILES,XiGFP reactiv,Wnt bcat act,NSD2 HMT inh,esBAF inh,Casp6 inh,MITF act
C[C@H]1CN([C@@H](C)CO)C(=O)Cc2cc(NC(=O)CCCN(C)C)ccc2O[C@H]1CN(C)S(=O)(=O)c1ccc(F)cc1,-1,·,·,0,-5,·
C[C@@H]1CC=CC[C@H](c2ccccc2)NC(=O)[C@H](C)N(C)C(=O)c2ccccc2O1 (mixture of isomers),1,·,·,·,·,·
COC(=O)CSc1nc2cc(C)ccc2cc1C#N,·,80*,·,31,·,75
CNC[C@H]1Oc2ccc(N(C)C)cc2C(=O)N(C)C[C@H]1C,0,·,·,·,·,·
COc1ccccc1CNC(=O)C[C@H]1C[C@H]2c3cc(NC(=O)NC4CCCC4)ccc3O[C@H]2[C@H](CO)O1,0,·,·,1,-5,·
O=C(C[C@H]1CC[C@H]2[C@@H](COC[C@@H](O)CN2S(=O)(=O)c2ccccc2)O1)N[C@H]1CCN(Cc2ccccc2)C1,0,·,·,-4,0,·
